Experimental data as given in ChEMBL document CHEMBL3352171, “Synthesis and biological evaluation of andrographolide analogues as anti-cancer agents” (Eur J Med Chem, 2014).
Activity calls are given as the source filed them. The calls are words filed in the database; no cut-off is given here.

Legend:
[1] = Retention time of the compound by HPLC method; assay type: physicochemical
HEK293 [2] = assay: Cytotoxicity against HEK293 cells after 48 hrs by MTT assay; assay type: functional; settings: Homo sapiens, HEK293, 48 h; read-out: LC50 (the source's name)
Summary of the method: (§1)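 Cells seeded at 10,000 per well and exposed to increasing compound concentrations for 48 h. After a PBS wash, MTT (2.5 mg/mL) was added for 6 h at 37 °C, then detergent (10% NP-40, 4 mM HCl), and absorbance was read at 570 nm. LC50 is the concentration causing 50% cell death. Values are means of three independent experiments.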

Vero = assay: Cytotoxicity against african green monkey Vero cells after 48 hrs by MTT assay; assay type: cell-based; settings: chlorocebus sabaeus; summary of the method: as §1
HEK293 [3] = assay: Reduction in NFkappaB expression in HEK293 cells at LC50 level after 48 hrs by Western blot method; assay type: functional, cell-based; settings: Homo sapiens
HEK293 [4] = assay: Increase in p53 expression in p53 deficient HEK293 cells at LC50 level after 48 hrs by Western blot method; assay type: functional, cell-based; settings: Homo sapiens
HEK293 [5] = assay: Increase in p53 expression in HEK293 cells at LC50 level after 48 hrs by Western blot method; assay type: functional, cell-based; settings: Homo sapiens
MCF7 [6] = assay: Cytotoxicity against human MCF7 cells after 48 hrs by MTT assay; assay type: functional; settings: MCF7, 48 h, read-out: LC50 (the source's name); summary of the method: as §1
HEK293 [7] = assay: Reduction in Bcl-xL expression in p53 deficient HEK293 cells at LC50 level after 48 hrs by Western blot method; assay type: functional, cell-based; settings: Homo sapiens
HEK293 [8] = assay: Reduction in NFkappaB expression in p53 deficient HEK293 cells at LC50 level after 48 hrs by Western blot method; assay type: functional, cell-based; settings: Homo sapiens
HEK293 [9] = assay: Increase in Bax expression in HEK293 cells at LC50 level after 48 hrs by Western blot method; assay type: functional, cell-based; settings: Homo sapiens
HEK293 [10] = assay: Increase in PARP cleavage in p53 deficient HEK293 cells at LC50 level after 48 hrs by Western blot method; assay type: functional, cell-based; settings: Homo sapiens
[11] = Cytotoxicity against human MCF10A cells after 48 hrs by MTT assay; assay type: cell-based; settings: mcf-10a; summary of the method: as §1
HEK293 [12] = assay: Reduction in Bcl-xL expression in HEK293 cells at LC50 level after 48 hrs by Western blot method; assay type: functional, cell-based; settings: Homo sapiens
HEK293 [13] = assay: Increase in Bax expression in p53 deficient HEK293 cells at LC50 level after 48 hrs by Western blot method; assay type: functional, cell-based; settings: Homo sapiens
HEK293 [14] = assay: Increase in caspase-3 expression in HEK293 cells at LC50 level after 48 hrs by immunocytochemistry; assay type: functional, cell-based; settings: Homo sapiens
HEK293 [15] = assay: Increase in PARP cleavage in HEK293 cells at LC50 level after 48 hrs by Western blot method; assay type: functional, cell-based; settings: Homo sapiens
MCF7 [16] = assay: Cytotoxicity against human MCF7 cells; assay type: functional
Summary of the method: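 MTT viability: 10,000 cells/well, 48 h exposure to increasing concentrations, MTT 2.5 mg/mL for 6 h at 37 °C, NP-40/HCl solubilization, absorbance 570 nm. MCF-7 in DMEM with 10% FBS; MCF-10A normal cells run alongside. LC50 from three independent experiments.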

Row | SMILES | Retention_time [1] [min] | CC50 (HEK293 [2]) [µM] | LC50 (Vero) [µM] | also measured
1 | C[C@]1(CO)[C@H]2CC[C@@]3(CO3)[C@@H](C/C=C3/C(=O)OC[C@H]3OC(=O)CBr)[C@]2(C)CC[C@H]1O | 27.8 | 16 | 29 | –
2 | C=C1CC[C@@H]2[C@](C)(CO)[C@H](O)CC[C@@]2(C)[C@@H]1C/C=C1/C(=O)OC[C@H]1O [ANDROGRAPHOLIDE] | – | 25 | < 40 | Activity (HEK293 [3]): Active; Activity (HEK293 [4]): inactive; Activity (HEK293 [5]): Active; CC50 (MCF7 [6]): 16 µM; Activity (HEK293 [7]): inactive; Activity (HEK293 [8]): inactive; Activity (HEK293 [9]): Active; Activity (HEK293 [10]): inactive; LC50 [11]: > 40 µM; Activity (HEK293 [12]): Active; Activity (HEK293 [13]): inactive; Activity (HEK293 [14]): Active; Activity (HEK293 [15]): Active
3 | C=C1CC[C@@H]2[C@](C)(CO)[C@H](O)CC[C@@]2(C)[C@@H]1C/C=C1/C(=O)OC[C@H]1OC(C)=O | – | – | – | GI50 (MCF7 [16]): 5.49 µM
4 | C=C1CC[C@@H]2[C@](C)(CO)[C@H](O)CC[C@@]2(C)[C@@H]1C/C=C1/C(=O)OC[C@H]1OC(=O)CCl | 23.2 | 20 | 25 | –
5 | C[C@]1(CO)[C@H]2CC[C@]3(CO3)[C@@H](C/C=C3/C(=O)OC[C@H]3OC(=O)CCl)[C@]2(C)CC[C@H]1O | 36.5 | 18 | 43 | –
6 | C[C@]1(CO)[C@H]2CC[C@]3(CO3)[C@@H](C/C=C3/C(=O)OC[C@H]3OC(=O)CI)[C@]2(C)CC[C@H]1O | 30.2 | 25 | 42 | –
7 | C[C@]1(CO)[C@H]2CC[C@@]3(CO3)[C@@H](C/C=C3/C(=O)OC[C@H]3OC(=O)CCl)[C@]2(C)CC[C@H]1O | 37.1 | 31 | 37 | –
8 | C=C1CC[C@@H]2[C@]3(C)COC(C)(C)O[C@@H]3CC[C@@]2(C)[C@@H]1C/C=C1/C(=O)OC[C@H]1OC(=O)CCl | – | 19 | 42 | –
